Data set [1] deals with Giardia intestinalis. The data set is described as follows: Antiprotozoal activity against Giardia lamblia WB6 trophozoites after 48 hrs. In kind it is functional. The conditions noted are these: Giardia duodenalis, WB6, 48 h. In short, it runs like this: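 Trophozoites of strain WB-6 cultured anaerobically 48 h with 2-fold serial drug dilutions, triplicate wells; viability read by XTT reagent.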

The nature of data set [2]: Toxicity in MDBK cells. The conditions noted are these: Bos taurus. In kind it is cell-based.
Data set [3] has as its system Giardia intestinalis. The data set is described as follows: Cyst formation in Giardia lamblia WB6 at 10 uM relative to control. The conditions noted are these: Giardia duodenalis.

SMILES strings stand for the structures. Converted amounts (≈) assume the structure as drawn.

The term MIC denotes the smallest concentration in the dilution series that meets the test's criterion for growth inhibition. A low value points to a more susceptible organism. A word on the EC50: it is the concentration that produces a half-maximal response. In turn, `O=c1ccn(C[C@@H]2O[C@H](COP(=O)(O)CCCN3C[C@H](O)[C@@H](O)C3)[C@@H](O)[C@H]2O)c(=O)[nH]1` yielded an MIC with Giardia intestinalis [1] of 20 µM (≈ 9.31 µg/mL). The compound also showed an EC50 in data set [2] of more than 250 µM. For the same compound, the level, % of control at 10 µM in the data set with Giardia intestinalis [3] is 22.9%.

Regarding `O=c1ccn(C[C@@H]2O[C@H](COP(=O)(O)CN3C[C@@H](O)[C@H](O)C3)[C@@H](O)[C@H]2O)c(=O)[nH]1`, the MIC with Giardia intestinalis [1] was more than 20 µM. This compound returned an EC50 in data set [2] of more than 250 µM.

Take `CCOP(=O)(CCNCCOC(C)=O)OCC`: the MIC against Giardia intestinalis [1] is more than 20 µM. The compound further came in with an EC50 in data set [2] of more than 250 µM.

The compound `NCP(=O)(O)OC[C@H]1O[C@@H](n2ccc(=O)[nH]c2=O)[C@H](O)[C@@H]1O` came in with an MIC against Giardia intestinalis [1] of more than 20 µM. This compound gave an EC50 in data set [2] of more than 250 µM. The compound also registered a level, % of control at 10 µM with Giardia intestinalis [3] of 34.4%.

As for `CCOP(=O)(CCN(CCOC(C)=O)CCOC(C)=O)OCC`, the MIC with Giardia intestinalis [1] was more than 20 µM. In addition, the EC50 in data set [2] was more than 250 µM.

Consider `O=c1ccn(C[C@@H]2O[C@H](COP(=O)(O)CCN(CCO)CCO)[C@@H](O)[C@H]2O)c(=O)[nH]1`, for which the MIC in the data set with Giardia intestinalis [1] was more than 10 µM. This compound had an EC50 in data set [2] of more than 250 µM. The compound further had a level, % of control at 10 µM in the data set on Giardia intestinalis [3] of 72.2%.

Compound `CC(=O)OCCN(CCOC(C)=O)CCP(=O)(O)OC[C@H]1O[C@@H](Cn2ccc(=O)[nH]c2=O)[C@H](O)[C@@H]1O` came in with an MIC in the data set with Giardia intestinalis [1] of more than 10 µM. This compound also yielded an EC50 in data set [2] of more than 250 µM. The compound also had a level, % of control at 10 µM in the data set with Giardia intestinalis [3] of 27.4%.

The compound `O=c1ccn(C[C@@H]2O[C@H](COP(=O)(O)CCN3CCCC3)[C@@H](O)[C@H]2O)c(=O)[nH]1` displayed an MIC in the data set with Giardia intestinalis [1] of more than 20 µM. In data set [2], the EC50 was more than 250 µM.

In the data set with Giardia intestinalis [1], `CC(=O)OCCN(CCO)CCP(=O)(O)OC[C@H]1O[C@@H](Cn2ccc(=O)[nH]c2=O)[C@H](O)[C@@H]1O` yielded an MIC of more than 10 µM. The compound further yielded an EC50 in data set [2] of more than 250 µM. For the same compound, in the data set on Giardia intestinalis [3], the level, % of control at 10 µM was 35.6%.

`O=C1[C@@H](O)[C@H](O)C(=O)N1CCP(=O)(O)OC[C@H]1O[C@@H](Cn2ccc(=O)[nH]c2=O)[C@H](O)[C@@H]1O` came in with an MIC in the data set on Giardia intestinalis [1] of more than 20 µM. Also, the EC50 in data set [2] was more than 250 µM. In the data set with Giardia intestinalis [3], this compound had a level, % of control at 10 µM of 28.7%.

`NCCP(=O)(O)OC[C@H]1O[C@@H](n2ccc(=O)[nH]c2=O)[C@H](O)[C@@H]1O` came in with an MIC in the data set on Giardia intestinalis [1] of more than 10 µM. In addition, in data set [2], the EC50 was more than 250 µM. Besides, the level, % of control at 10 µM with Giardia intestinalis [3] came out at 14.9%.

Consider `O=c1ccn(C[C@@H]2O[C@H](COP(=O)(O)COCCN3C[C@@H](O)[C@H](O)C3)[C@@H](O)[C@H]2O)c(=O)[nH]1`, for which the MIC with Giardia intestinalis [1] stood at 20 µM (≈ 9.63 µg/mL). In data set [2], this compound yielded an EC50 of more than 250 µM. Also, in the data set on Giardia intestinalis [3], the level, % of control at 10 µM was 17.2%.

Compound `O=c1ccn(C[C@@H]2O[C@H](COP(=O)(O)CCNCCO)[C@@H](O)[C@H]2O)c(=O)[nH]1` came in with a minimum inhibitory concentration (MIC) against Giardia intestinalis [1] of more than 20 µM. Besides, the EC50 in data set [2] was more than 250 µM.

Consider `O=c1ccn(C[C@@H]2O[C@H](COP(=O)(O)CCN3C[C@H](O)[C@@H](O)C3)[C@@H](O)[C@H]2O)c(=O)[nH]1`, for which the MIC against Giardia intestinalis [1] came to 0.48 µM (≈ 0.217 µg/mL). Also, the EC50 in data set [2] is more than 250 µM. Moreover, in the data set with Giardia intestinalis [3], the level, % of control at 10 µM is 5.73%.

These data come from ChEMBL document CHEMBL1147902, “Phosphonoxins: rational design and discovery of a potent nucleotide anti-Giardia agent” (Bioorg Med Chem Lett, 2007).
